Entries after “also recorded” stand apart in the source; their conditions may differ.
Key:
Assay type in all cases: cell-based
HV1 = biological target: T1, HV1 (Homo sapiens, UniProt Q96D96); assay: whole-cell patch-clamp, off-target channel, 10 μM compound; conditions: vs 0.1% DMSO
T1 sequence (Q96D96 1-273): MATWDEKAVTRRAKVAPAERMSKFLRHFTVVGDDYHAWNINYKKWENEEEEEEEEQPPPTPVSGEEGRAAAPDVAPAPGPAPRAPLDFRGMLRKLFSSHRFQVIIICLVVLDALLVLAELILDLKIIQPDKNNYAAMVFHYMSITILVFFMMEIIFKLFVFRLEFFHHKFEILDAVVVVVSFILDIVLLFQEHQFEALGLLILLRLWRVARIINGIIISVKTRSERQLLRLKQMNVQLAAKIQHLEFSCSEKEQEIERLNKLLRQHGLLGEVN
Outline: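 HV1 in transfected HEK293T cells, whole-cell. Pipette (mM): 120 CsCl, 100 MES, pH 5.5. Bath (mM): 150 NaCl, 5 KCl, 1 MgCl2, 2 CaCl2, 10 glucose, 100 HEPES, pH 7.2. Bath with 0.1% DMSO applied before 10 μM test compound. Inhibition ratios compared by unpaired t-test, n = 5.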

NaV1.4 = NaV1.4 (Homo sapiens, UniProt P35499); assay: whole-cell patch-clamp, off-target channel, 10 μM compound; conditions: for sensitivity of channel to compound: vs 0.1% DMSO
Chain of NaV1.4 (P35499 whole entry): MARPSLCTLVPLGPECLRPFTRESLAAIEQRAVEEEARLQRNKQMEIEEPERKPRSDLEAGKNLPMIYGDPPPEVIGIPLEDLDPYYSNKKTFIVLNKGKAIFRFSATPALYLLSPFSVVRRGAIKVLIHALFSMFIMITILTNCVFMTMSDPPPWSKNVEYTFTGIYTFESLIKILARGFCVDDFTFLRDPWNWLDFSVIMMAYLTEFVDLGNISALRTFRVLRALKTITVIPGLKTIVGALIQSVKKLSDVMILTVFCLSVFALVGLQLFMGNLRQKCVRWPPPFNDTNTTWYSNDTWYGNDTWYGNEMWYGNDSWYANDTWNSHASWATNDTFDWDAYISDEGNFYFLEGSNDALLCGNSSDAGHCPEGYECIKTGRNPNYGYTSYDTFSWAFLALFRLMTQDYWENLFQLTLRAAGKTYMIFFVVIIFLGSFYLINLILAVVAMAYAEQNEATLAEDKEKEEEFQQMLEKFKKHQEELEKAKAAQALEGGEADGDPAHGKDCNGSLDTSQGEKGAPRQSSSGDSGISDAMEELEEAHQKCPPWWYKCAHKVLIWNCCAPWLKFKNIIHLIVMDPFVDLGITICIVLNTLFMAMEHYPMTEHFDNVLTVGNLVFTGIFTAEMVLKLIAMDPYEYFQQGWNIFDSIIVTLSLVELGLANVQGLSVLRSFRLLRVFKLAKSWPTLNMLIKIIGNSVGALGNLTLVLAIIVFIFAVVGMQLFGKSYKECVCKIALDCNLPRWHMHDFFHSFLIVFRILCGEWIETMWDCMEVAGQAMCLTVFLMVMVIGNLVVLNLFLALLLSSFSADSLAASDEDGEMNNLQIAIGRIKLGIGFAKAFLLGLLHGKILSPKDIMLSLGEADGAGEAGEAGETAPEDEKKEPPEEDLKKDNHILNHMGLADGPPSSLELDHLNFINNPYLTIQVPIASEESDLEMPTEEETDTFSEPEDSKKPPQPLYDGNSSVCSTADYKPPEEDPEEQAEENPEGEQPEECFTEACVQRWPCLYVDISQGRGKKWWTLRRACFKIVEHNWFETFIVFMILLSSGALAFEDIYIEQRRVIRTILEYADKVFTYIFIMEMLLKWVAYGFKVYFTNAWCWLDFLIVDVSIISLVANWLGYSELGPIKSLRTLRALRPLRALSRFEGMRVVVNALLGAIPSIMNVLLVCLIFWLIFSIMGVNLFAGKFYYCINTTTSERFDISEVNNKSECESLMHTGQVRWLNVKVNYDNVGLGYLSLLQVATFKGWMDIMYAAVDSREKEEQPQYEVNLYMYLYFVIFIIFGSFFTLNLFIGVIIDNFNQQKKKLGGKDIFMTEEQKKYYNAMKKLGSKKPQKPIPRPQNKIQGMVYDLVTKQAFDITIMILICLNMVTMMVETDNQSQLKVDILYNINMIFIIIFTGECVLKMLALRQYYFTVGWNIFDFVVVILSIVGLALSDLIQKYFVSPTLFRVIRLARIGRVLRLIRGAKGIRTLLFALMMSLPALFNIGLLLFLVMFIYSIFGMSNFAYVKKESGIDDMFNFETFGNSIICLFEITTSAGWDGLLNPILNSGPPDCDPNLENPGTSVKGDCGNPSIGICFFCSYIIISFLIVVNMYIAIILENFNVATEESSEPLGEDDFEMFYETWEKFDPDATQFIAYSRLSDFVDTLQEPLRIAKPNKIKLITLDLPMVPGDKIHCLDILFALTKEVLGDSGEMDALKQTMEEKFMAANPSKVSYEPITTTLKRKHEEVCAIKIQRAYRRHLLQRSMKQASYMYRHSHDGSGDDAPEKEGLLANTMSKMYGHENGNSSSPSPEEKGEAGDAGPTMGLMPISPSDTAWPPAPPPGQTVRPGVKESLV
Outline: (§1)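 NaV channels, transiently transfected HEK293T cells, whole-cell, 16–24 h after seeding. Pipette (mM): 140 CsF, 1 EGTA, 10 NaCl, 10 HEPES, pH 7.4. Bath (mM): 140 NaCl, 5 KCl, 2 CaCl2, 1 MgCl2, 10 glucose, 10 HEPES, pH 7.4. Bath with 0.1% DMSO applied before 10 μM test compound. Inhibition ratios compared by unpaired t-test, n = 5.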

NaV1.3 = NaV1.3 (Rattus norvegicus, UniProt P08104); assay: as above; conditions: vs 0.1% DMSO
Chain of NaV1.3 (P08104 whole entry): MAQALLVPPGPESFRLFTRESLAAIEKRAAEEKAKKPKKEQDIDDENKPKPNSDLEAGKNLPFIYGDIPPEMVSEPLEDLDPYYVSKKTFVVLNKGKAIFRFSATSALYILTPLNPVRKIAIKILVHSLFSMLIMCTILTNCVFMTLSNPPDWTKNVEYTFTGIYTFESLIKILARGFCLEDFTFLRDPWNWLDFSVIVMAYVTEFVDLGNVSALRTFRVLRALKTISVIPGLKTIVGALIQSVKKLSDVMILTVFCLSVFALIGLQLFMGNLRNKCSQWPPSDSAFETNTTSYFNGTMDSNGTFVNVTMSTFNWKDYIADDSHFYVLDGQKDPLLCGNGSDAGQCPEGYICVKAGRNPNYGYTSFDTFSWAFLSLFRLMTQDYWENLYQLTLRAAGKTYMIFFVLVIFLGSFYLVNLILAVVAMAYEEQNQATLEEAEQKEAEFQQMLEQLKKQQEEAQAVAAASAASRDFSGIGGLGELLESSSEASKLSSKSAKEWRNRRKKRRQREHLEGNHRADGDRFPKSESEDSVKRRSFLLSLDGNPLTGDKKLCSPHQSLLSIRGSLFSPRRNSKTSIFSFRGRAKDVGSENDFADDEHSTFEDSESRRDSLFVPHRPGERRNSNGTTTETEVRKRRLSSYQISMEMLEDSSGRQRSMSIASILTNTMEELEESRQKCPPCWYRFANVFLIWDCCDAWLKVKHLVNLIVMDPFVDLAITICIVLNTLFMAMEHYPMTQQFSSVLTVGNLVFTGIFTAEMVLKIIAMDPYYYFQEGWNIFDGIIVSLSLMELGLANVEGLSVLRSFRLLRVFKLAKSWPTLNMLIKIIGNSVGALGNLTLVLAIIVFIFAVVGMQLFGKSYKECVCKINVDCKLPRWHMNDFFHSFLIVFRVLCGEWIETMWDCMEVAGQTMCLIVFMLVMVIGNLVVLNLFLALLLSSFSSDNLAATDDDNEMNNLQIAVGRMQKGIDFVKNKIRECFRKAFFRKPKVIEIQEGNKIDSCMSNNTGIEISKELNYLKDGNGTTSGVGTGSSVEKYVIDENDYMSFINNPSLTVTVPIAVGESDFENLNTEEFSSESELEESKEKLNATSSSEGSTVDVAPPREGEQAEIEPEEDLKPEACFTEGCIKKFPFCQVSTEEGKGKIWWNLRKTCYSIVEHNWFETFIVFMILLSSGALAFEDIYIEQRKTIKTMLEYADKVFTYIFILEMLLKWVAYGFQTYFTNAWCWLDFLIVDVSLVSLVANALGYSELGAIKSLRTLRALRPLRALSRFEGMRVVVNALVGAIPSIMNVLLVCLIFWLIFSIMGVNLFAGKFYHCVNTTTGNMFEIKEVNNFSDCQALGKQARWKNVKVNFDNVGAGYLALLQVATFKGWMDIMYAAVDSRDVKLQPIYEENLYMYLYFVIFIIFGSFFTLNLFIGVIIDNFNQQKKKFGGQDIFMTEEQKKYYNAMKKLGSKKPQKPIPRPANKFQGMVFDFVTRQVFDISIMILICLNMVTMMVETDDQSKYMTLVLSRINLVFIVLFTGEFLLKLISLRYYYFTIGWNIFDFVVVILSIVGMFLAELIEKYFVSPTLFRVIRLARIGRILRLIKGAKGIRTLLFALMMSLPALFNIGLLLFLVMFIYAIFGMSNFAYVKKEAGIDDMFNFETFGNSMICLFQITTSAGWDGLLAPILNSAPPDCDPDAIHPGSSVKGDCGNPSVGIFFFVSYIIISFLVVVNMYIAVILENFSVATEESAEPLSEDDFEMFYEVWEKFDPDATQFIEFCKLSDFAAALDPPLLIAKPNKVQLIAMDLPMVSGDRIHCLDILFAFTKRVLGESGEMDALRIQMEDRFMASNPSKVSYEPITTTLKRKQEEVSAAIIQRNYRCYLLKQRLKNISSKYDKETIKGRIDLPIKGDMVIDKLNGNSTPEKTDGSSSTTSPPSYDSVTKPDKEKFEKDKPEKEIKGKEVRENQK
Outline: as §1

KV1.3 = KV1.3 (Homo sapiens, UniProt P22001); assay: whole-cell patch-clamp, off-target channel, 10 μM compound
Chain of KV1.3 (P22001 whole entry): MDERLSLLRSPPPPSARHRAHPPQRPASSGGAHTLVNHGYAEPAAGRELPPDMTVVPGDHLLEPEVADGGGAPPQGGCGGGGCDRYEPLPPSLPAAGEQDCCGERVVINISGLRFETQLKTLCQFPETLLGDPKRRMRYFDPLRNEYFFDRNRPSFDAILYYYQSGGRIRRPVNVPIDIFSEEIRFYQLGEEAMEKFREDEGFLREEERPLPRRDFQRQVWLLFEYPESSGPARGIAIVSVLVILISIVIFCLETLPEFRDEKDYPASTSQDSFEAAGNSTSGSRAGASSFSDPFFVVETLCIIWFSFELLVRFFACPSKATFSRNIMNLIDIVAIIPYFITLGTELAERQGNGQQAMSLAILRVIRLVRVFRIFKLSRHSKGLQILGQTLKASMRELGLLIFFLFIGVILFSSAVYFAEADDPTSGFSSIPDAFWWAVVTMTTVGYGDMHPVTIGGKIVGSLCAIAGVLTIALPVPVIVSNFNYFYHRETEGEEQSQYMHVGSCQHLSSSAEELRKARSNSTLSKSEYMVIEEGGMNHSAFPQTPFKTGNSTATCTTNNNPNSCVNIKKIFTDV
Outline: (§2)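 KV channels in transiently transfected HEK293T cells, whole-cell. Pipette (mM): 140 KCl, 2.5 MgCl2, 11 EGTA, 10 HEPES, pH 7.4. Bath (mM): 145 NaCl, 2.8 KCl, 2 CaCl2, 1 MgCl2, 10 glucose, 10 HEPES, pH 7.4. 0.1% DMSO bath applied, then 10 μM test compound. DMSO vs compound inhibition ratio compared by unpaired t-test, n = 5.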

mOtop1/R554A = biological target: T2, mOtop1/R554A (Mus musculus, UniProt Q80VM9, R554A); assay: patch-clamp, mOtop1 mutant; conditions: for effect of mutating R554 on the compound's action on Otop1: Fig 5I, J
T2 sequence (Q80VM9 1-600 R554A): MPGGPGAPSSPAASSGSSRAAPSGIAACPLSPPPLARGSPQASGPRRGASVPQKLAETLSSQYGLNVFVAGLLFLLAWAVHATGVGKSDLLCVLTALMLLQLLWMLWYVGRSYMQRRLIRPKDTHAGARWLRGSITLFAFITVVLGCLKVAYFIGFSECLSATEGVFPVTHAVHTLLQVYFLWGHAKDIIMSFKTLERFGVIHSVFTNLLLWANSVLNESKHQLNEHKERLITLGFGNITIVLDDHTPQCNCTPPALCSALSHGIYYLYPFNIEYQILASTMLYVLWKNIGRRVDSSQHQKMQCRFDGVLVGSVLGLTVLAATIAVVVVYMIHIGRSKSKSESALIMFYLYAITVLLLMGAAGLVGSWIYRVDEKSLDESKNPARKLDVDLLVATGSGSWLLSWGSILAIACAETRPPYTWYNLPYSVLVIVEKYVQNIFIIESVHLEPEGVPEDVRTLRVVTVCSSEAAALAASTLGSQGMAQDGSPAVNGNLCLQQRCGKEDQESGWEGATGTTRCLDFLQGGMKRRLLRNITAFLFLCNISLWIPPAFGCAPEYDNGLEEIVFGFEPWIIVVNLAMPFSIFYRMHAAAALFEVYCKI

PAC = PAC (Homo sapiens, UniProt Q9H813); assay: whole-cell patch-clamp, off-target channel, 10 μM compound; conditions: vs 0.1% DMSO
Chain of PAC (Q9H813 whole entry): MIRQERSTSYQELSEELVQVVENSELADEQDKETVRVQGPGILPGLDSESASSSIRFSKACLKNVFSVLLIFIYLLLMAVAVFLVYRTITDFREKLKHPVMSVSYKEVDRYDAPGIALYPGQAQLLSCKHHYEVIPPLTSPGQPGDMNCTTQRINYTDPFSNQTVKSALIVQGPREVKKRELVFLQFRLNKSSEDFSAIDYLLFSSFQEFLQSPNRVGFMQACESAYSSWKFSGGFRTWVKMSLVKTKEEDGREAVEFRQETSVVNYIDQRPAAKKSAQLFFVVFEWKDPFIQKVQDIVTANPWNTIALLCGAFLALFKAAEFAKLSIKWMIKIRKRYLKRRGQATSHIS
Outline: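 PAC in transfected HEK293T cells, whole-cell. Pipette (mM): 135 CsCl, 1 MgCl2, 2 CaCl2, 10 HEPES, 5 EGTA, 4 Mg-ATP, pH 7.2. NaCl-based bath buffered with 10 mM HEPES (pH 7.3) or 5 mM Na3-citrate (pH 5.5). 0.1% DMSO bath applied before 10 μM test compound. Inhibition ratios compared by unpaired t-test, n = 5.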

KV3.1 = biological target: T3, KV3.1 (Mus musculus, UniProt P15388); assay: whole-cell patch-clamp, off-target channel, 10 μM compound; conditions: for sensitivity of channel to compound: vs 0.1% DMSO
T3 sequence (P15388 1-585 isoform P15388-3): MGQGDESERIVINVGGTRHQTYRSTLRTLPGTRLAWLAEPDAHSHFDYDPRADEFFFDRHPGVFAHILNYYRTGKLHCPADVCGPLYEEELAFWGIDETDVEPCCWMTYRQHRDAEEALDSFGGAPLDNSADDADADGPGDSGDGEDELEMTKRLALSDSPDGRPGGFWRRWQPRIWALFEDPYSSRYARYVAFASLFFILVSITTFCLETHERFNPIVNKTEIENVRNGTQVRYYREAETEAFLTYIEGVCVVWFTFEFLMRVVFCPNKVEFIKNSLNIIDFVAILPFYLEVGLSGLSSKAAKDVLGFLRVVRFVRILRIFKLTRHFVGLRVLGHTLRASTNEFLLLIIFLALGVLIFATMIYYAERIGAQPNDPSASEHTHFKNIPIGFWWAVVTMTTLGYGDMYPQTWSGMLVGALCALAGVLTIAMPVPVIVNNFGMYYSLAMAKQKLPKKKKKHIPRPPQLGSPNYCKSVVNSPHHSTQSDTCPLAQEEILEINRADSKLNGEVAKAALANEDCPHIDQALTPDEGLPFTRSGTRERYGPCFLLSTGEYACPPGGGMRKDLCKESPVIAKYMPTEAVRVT
Outline: as §2

sensitivity of channel to compound (HV1)	sensitivity of channel to compound (NaV1.4)	sensitivity of channel to compound (NaV1.3)	sensitivity of channel to compound (KV1.3; vs 0.1% DMSO)	effect of mutating R554 on the compound's action on Otop1 (mOtop1/R554A)	sensitivity of channel to compound (PAC)	sensitivity of channel to compound (KV3.1)	inhibition ratio (KV1.3) [%]	inhibition ratio (NaV1.4) [%]	response of mutant to MFaN (mOtop1/R554A; pHs of 4.5, 5.0, and 6.0)	inhibition ratio (KV3.1) [%]	SMILES	response of mutant to MFaN (mOtop1/R554A; 10 μM, pH 5.5)
completely resistant	completely resistant	completely resistant	completely resistant	only partially reduced	completely resistant	completely resistant	–	–	–	–	Cc1cc(NC(=O)c2ccc(Br)o2)ccc1NC(=O)c1ccco1 [B2FAMP, 5-Bromo-N-[4-(2-furoylamino)-3-methylphenyl]-2-furamide]	–
completely resistant	completely resistant	completely resistant	–	did not affect	completely resistant	completely resistant	10.8	–	–	–	CC(C)c1noc2ncc(C(=O)c3ccccc3O)cc12 [HIMOP, (2-hydroxyphenyl)-(3-propan-2-yl-5-isoxazolo[5,4-b]pyridinyl)methanone]	–
completely resistant	–	completely resistant	–	–	completely resistant	–	15.9	7.0	completely unresponsive	15.2	Cc1ccc(C(=O)Nc2ccc3ccccc3c2)o1 [MFaN, 5-methyl-N-2-naphthyl-2-furamide]	entirely unresponsive; also recorded: completely abolished
